E coli Lon inh: E. coli protease La inhibition. P0A9M0. purified E. coli Lon protease, fluorescence polarization. inhibition, % at 7.94 µM. 0.42% of 360,000 active. AID 602123; in the data active = inhibition above about 13%, passing the limit was not always enough;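 also: 0% = enzyme with probe and DMSO and 100% = no enzyme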
GSTO1 counter: GSTO1 inhibition, counter-screen for RBBP9 inhibitors. recombinant GSTO1, activity-based probe fluorescence polarization. inhibition, % at 5.96 µM. 1.1% of 300,000 active;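 active = inhibition above the campaign mean inhibition plus 3 SD, cut at about 35% in these data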;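 also: 0% = GSTO1-1 with DMSO and 100% = wells lacking GSTO1-1 enzyme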
PRMT1 inh: PRMT1 (human) inhibition, primary screen | Q99873 | 1.3% of 370,000 active | recombinant PRMT1, activity-based probe fluorescence polarization | inhibition, % at 2.79 µM | AID 652257;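 active = inhibition above about 21% made by adding two undisclosed values, limit read from the data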
PAD4 FP inh: blocks human protein arginine deiminase 4 | recombinant PAD4, RCA probe fluorescence polarization | inhibition, % at 6.36 µM | 0.41% of 330,000 active | AID 485272;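 active = percent inhibition above a cutoff equal to the mean of all tested compounds plus 3 SD, cut at about 15% in these data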;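 also: 0% = PAD4 with RCA probe and DMSO and 100% = probe without PAD4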
TDP2 absorb: TDP2 (human) inhibition, absorbance primary screen; O95551; recombinant TDP2, T5PNP hydrolysis, p-nitrophenol absorbance 415 nm; inhibition, % at 12.8 µM; 0.34% of 370,000 active;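 active = inhibition above the mean of all tested compounds plus 3 SD, set per campaign, cut at about 25% in these data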;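 also: 0% = DMSO with enzyme and 100% = buffer with substrate but no TDP2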
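Incubation: 2 h at 37 °C; Test system: recombinant human TDP2; Quantity: enzyme 120 nM; Read-out basis: percent inhibition; Medium: 50 mM Tris-HCl pH 7.5 with Mg2+, KCl, DTT, BSA; Repeats: single replicate; Compound: 12.8 µM single point, 1% DMSO; Signal: epi absorbance; Reagent: 5 mM T5PNP chromogenic substrate; Benchmarks: no-enzyme high, DMSO-plus-enzyme low.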
PRMT1 confirm: confirmation of human PRMT1 inhibitors; 42% of 3,300 active; shares compounds with PRMT1 inh; recombinant His-PRMT1, activity-based probe fluorescence polarization; inhibition, % at 2.79 µM;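 active = mean inhibition across replicates above the hit cutoff derived for the earlier primary screen, cut at about 22% in these data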
* = called active by the depositor. Rows were chosen to be rich in hits. Some 2.5% of all compounds tested hit in one or more screens of this group.

`CCCNC(=O)c1cc(S(=O)(=O)N2CCCCC2)ccc1N1CCOCC1` gave E coli Lon inh -10, GSTO1 counter 7, PRMT1 inh -3, PAD4 FP inh 1 and TDP2 absorb 7.
For CC(NC(=O)Cc1ccccc1)c1ccccc1 (centres undefined) the results were E coli Lon inh -12, GSTO1 counter 8, PRMT1 inh -1, PAD4 FP inh -7 and TDP2 absorb -9.
For Cc1ccc([C@H](C)NC(=O)C2=C(N)N(S(=O)(=O)c3ccc(C)cc3)C(C(=O)c3ccccc3)C2c2ccccc2Cl)cc1 (some centres undefined) the results were PRMT1 inh 3 and TDP2 absorb 2.
`CCN(CC)S(=O)(=O)c1cccc(-c2n[nH]c(=S)n2/N=C/c2ccc(OC)cc2)c1` gave E coli Lon inh -6, GSTO1 counter 5, PRMT1 inh 59*, PAD4 FP inh 2, TDP2 absorb 4 and PRMT1 confirm 30*.
`CN(C)c1ccc(C(=S)N2CCNCC2)cc1` gave E coli Lon inh 1, GSTO1 counter -2, PRMT1 inh -2, PAD4 FP inh -3 and TDP2 absorb -5.
CCOC(=O)[C@@]12CCCC=C1N(CCc1ccc(Cl)cc1)C(=O)[C@H]2CC(=O)NCC1CCCCC1 was read as PRMT1 inh 5 and TDP2 absorb 0.
Screening CC(C)c1ccc(/C=N/n2c(-c3ccccc3)n[nH]c2=S)cc1 returned E coli Lon inh -11, GSTO1 counter 3, PRMT1 inh 51*, PAD4 FP inh -1, TDP2 absorb -22 and PRMT1 confirm 21*.
For C=CCn1c(COc2ccc(C)cc2)nnc1SCc1ccc([N+](=O)[O-])cc1 the results were PRMT1 inh -6 and TDP2 absorb -5.
`O=C(CSC1=NNC(c2ccccn2)S1)Nc1cccc(Cl)c1` (centres undefined) gave E coli Lon inh -6, GSTO1 counter -9, PRMT1 inh 61*, PAD4 FP inh -1, TDP2 absorb -13 and PRMT1 confirm 41*.
`COc1ccc(-c2c(-c3cc(OC)cc(OC)c3)n(C)c3ccc(-c4ccc5[nH]ccc5c4)cc23)cc1` gave E coli Lon inh -11, PRMT1 inh -1, PAD4 FP inh 0 and TDP2 absorb 5.
`Cc1ccc2c(c1)Sc1c(ccc3ccccc13)N2` gave E coli Lon inh 21, GSTO1 counter 8, PRMT1 inh 26*, PAD4 FP inh -10, TDP2 absorb 22 and PRMT1 confirm 3.
For CCN1CCCC1CNC(=O)Cn1nc(C)n2c(cc3cc(F)ccc32)c1=O (centres undefined) the results were E coli Lon inh -9, GSTO1 counter 2, PRMT1 inh 33*, PAD4 FP inh -1, TDP2 absorb 8 and PRMT1 confirm 2.
Screening Cc1ccc(-c2cc(C(=O)NCc3ccco3)c3ccccc3n2)o1 returned E coli Lon inh -8, GSTO1 counter 6, PRMT1 inh 48*, PAD4 FP inh -5, TDP2 absorb 12 and PRMT1 confirm 9.
`CC(=O)Nc1ccc(SCC(=O)c2cc(C)ccc2C)cc1` gave E coli Lon inh -1, GSTO1 counter 4, PRMT1 inh 29*, PAD4 FP inh 9, TDP2 absorb -1 and PRMT1 confirm 25*.
N/C(Cc1ccc(Cl)cc1)=N\OC(=O)CCc1ccccc1 was read as E coli Lon inh -11, PRMT1 inh 3 and TDP2 absorb 9.
CCN(CC)C(=O)CC[C@H]1CC[C@]2(CCCN(S(=O)(=O)c3ccccc3)C2)O1 was read as PRMT1 inh 1 and TDP2 absorb 8.
For CCOC(=O)c1ccc(N2C(=O)CC(N3CCC(O)(c4ccc(Cl)cc4)CC3)C2=O)cc1 (centres undefined) the results were E coli Lon inh 6, GSTO1 counter 1, PRMT1 inh 50*, PAD4 FP inh 5, TDP2 absorb -19 and PRMT1 confirm 17.
For Cc1ccc(N2C(=O)c3cccc4c(C(=O)O)ccc(c34)C2=O)cc1 the results were GSTO1 counter -5, PRMT1 inh 2, PAD4 FP inh -4 and TDP2 absorb 0.
Nc1[nH]c(C(=O)c2ccccc2)c(-c2ccccn2)c1C(=O)c1c[nH]c2ccc(Br)cc12 was read as PRMT1 inh 27*, TDP2 absorb 7 and PRMT1 confirm 2.
